This is an account of results in ChEMBL document CHEMBL3259684, “Dual inhibition of the α-glucosidase and butyrylcholinesterase studied by molecular field topology analysis” (Eur J Med Chem, 2014).

The target of one experiment is Cholinesterase (Homo sapiens, UniProt P06276). As to the kind of experiment: Inhibition of BChE (unknown origin) using BCh iodide as substrate preincubated for 15 mins prior to substrate addition measured after 10 mins by Ellman's method. (In general: DTNB colorimetry detects thiols as they appear.)
Cholinesterase, sequence (P06276 whole entry): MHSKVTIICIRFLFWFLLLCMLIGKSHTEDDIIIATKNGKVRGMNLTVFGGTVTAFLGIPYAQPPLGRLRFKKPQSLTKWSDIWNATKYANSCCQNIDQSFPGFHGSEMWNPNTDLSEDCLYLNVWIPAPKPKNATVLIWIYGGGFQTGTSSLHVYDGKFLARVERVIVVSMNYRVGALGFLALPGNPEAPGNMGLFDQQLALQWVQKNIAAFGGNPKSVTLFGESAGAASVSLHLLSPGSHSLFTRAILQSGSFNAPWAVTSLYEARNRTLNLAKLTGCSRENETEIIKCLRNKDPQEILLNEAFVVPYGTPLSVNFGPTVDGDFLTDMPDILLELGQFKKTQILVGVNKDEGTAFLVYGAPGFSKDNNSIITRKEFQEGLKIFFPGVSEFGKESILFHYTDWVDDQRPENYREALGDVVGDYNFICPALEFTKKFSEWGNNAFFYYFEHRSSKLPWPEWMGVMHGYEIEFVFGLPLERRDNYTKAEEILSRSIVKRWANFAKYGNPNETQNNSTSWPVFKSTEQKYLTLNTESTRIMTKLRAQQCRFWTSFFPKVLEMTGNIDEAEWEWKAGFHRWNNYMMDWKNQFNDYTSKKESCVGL
Experiment [1] is described as follows: Inhibition of yeast alpha-glucosidase type 3 using p-nitrophenyl-alpha-D-glucopyranoside as substrate preincubated with substrate for 5 mins prior to enzyme challenge for 30 mins by absorbance analysis. On the set-up: species or system Saccharomyces cerevisiae. The method in brief: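 Yeast enzyme at 0.1 units/ml in pH 6.8 potassium phosphate/MgCl2 buffer; substrate stock 6 mmol/L. Compound (sample solution 0.6 mg/ml in DMSO) mixed with buffer, water and substrate, held 5 min at 37 °C, then enzyme added; reaction 30 min at 37 °C, stopped with 0.4 mol/L glycine buffer pH 10; p-nitrophenol read at 410 nm. Deoxynojirimycin as reference inhibitor.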

For `COc1ccccc1/C=C/C(=O)c1ccccc1`, the IC50 – broadly, the point on the concentration scale where inhibition reaches its midpoint – against Cholinesterase is 27 µM.
For `O=C(/C=C/c1ccc([N+](=O)[O-])cc1)c1ccccc1`, the IC50 in experiment [1] turned out to be 3850 µM; at Cholinesterase, 32 µM.
Consider `O=[N+]([O-])c1ccc(-n2cc(-c3ccccc3)nn2)cc1`, for which the IC50 worked out at 235 µM in experiment [1] and 250 µM against Cholinesterase.
As to `O=C(/C=C/c1ccccc1O)c1ccccc1`, the concentration for half-maximal inhibition (IC50) at Cholinesterase came to 105 µM.
`O=C(/C=C/c1ccccc1O)c1ccccc1O`: the IC50 in experiment [1] was 49.4 µM; against Cholinesterase it was 13 µM.
`Nc1ccc(C(=O)/C=C/c2ccccc2Br)cc1` yielded an IC50 against Cholinesterase of 26 µM. In other words, the double-digit micromolar range.
In the case of `c1ccc(C2=Nc3ccccc3SC(c3ccccc3)C2)cc1` (stereo unspecified), half-maximal inhibition in experiment [1] (IC50) was put at 33 µM.
As for `Oc1ccccc1C1=Nc2ccccc2SC(c2ccccc2)C1` (stereo unspecified), the values for the IC50 (in experiment [1]; against Cholinesterase) were 12.8 µM and 62 µM, respectively.
The molecule `Oc1ccccc1C1=Nc2ccccc2SC(c2ccc(Cl)cc2)C1` (stereo unspecified) registered an IC50 in experiment [1] of 18 µM.
With `Oc1ccccc1C1=Nc2ccccc2SC(c2ccc(F)cc2)C1` (stereo unspecified), the IC50 in experiment [1] is 12 µM; against Cholinesterase, 14 µM.
Turning to `COc1ccc(C2CC(c3ccccc3O)=Nc3ccccc3S2)cc1` (stereo unspecified), in experiment [1], the IC50 was 11.9 µM.
Take `Cc1ccc(C2CC(c3ccccc3O)=Nc3ccccc3S2)cc1` (stereo unspecified): the values for the IC50 (in experiment [1]; against Cholinesterase) were 12 µM and 14 µM, respectively.
`O=C(/C=C/c1ccc2c(c1)OCO2)c1ccccc1`: half-maximal inhibition in experiment [1] (IC50) required 1870 µM.
The same measure, in the same setting: the value for `O=C(/C=C/c1ccc2c(c1)OCO2)c1ccccc1O` was 151 µM.
`COc1cccc(/C=C/C(=O)c2ccccc2)c1`: the IC50 in experiment [1] is 151 µM; against Cholinesterase, 32 µM.
In the case of `CCCCCCCCCCCCCCCCn1cc(C2(O)CCCCC2)nn1`, the IC50 in experiment [1] was found to be 1190 µM; on Cholinesterase, 500 µM.
The like results for `OC1(c2cn(-c3ccccc3Cl)nn2)CCCCC1` were, in that order, 370 µM and 430 µM.
Take `O=[N+]([O-])c1cccc(-n2cc(C3(O)CCCCC3)nn2)c1`: the IC50 in experiment [1] was 862 µM; against Cholinesterase, 585 µM.
The like results for `Clc1ccccc1-n1cc(-c2ccccc2)nn1` were, in that order, 57.2 µM and 41.3 µM.
The like results for `Brc1ccc(-n2cc(-c3ccccc3)nn2)cc1` were, in that order, 409 µM and 375 µM.
The like results for `O=[N+]([O-])c1cccc(-n2cc(-c3ccccc3)nn2)c1` were, in that order, 520 µM and 499 µM.
For `N#Cc1cc([N+](=O)[O-])ccc1-n1cc(C2(O)CCCCC2)nn1`, the IC50 in experiment [1] is 49.7 µM; at Cholinesterase, 42.4 µM.
The like results for `O=C(On1cc(C2(O)CCCCC2)nn1)c1ccccc1` were, in that order, 1090 µM and 248 µM.
In the same order, the values of `CCCCCCCCc1ccc(-n2cc(C3(O)CCCCC3)nn2)cc1` are 658 µM and 43.6 µM.
As to `OC1(c2cn(-c3ccc(Cl)cc3)nn2)CCCCC1`, the figures for the IC50 (in experiment [1]; at Cholinesterase) were 1390 µM and 294 µM, respectively.
In the same order, the values of `COC(=O)Cc1ccc(-n2cc(C3(O)CCCCC3)nn2)cc1` are 812 µM and 568 µM.
The like results for `O=[N+]([O-])c1ccc(-n2cc(C3(O)CCCCC3)nn2)cc1` were, in that order, 320 µM and 409 µM.
The like results for `Cc1ccc(-n2cc(C3(O)CCCCC3)nn2)c(Cl)c1` were, in that order, 366 µM and 65.5 µM.
As for `CC(=O)c1cccc(-n2cc(C3(O)CCCCC3)nn2)c1`, the IC50 worked out at 320 µM in experiment [1] and 452 µM against Cholinesterase.
The like results for `OC1(c2cn(-c3cccc(Cl)c3)nn2)CCCCC1` were, in that order, 1390 µM and 512 µM.
The like results for `OC1(c2cn(-c3ccc(Br)cc3)nn2)CCCCC1` were, in that order, 325 µM and 298 µM.
The like results for `COc1cccc(-n2cc(C3(O)CCCCC3)nn2)c1` were, in that order, 245 µM and 83.3 µM.
In the case of `CC(=O)c1cccc(-n2cc(-c3ccccc3)nn2)c1`, the IC50 in experiment [1] was 265 µM; against Cholinesterase it was 451 µM.
In the same order, the values of `CC(=O)c1ccccc1-n1cc(-c2ccccc2)nn1` are 313 µM and 295 µM.
The like results for `O=[N+]([O-])c1ccccc1-n1cc(C2(O)CCCCC2)nn1` were, in that order, 1710 µM and 333 µM.
In the same order, the values of `COC(=O)Cn1cc(C2(O)CCCCC2)nn1` are 255 µM and 362 µM.
For the molecule `OC1(c2cn(-c3ccncc3)nn2)CCCCC1`, the values for the half-inhibitory concentration (IC50) (in experiment [1]; against Cholinesterase) were 520 µM and 385 µM, respectively.
In the same order, the values of `Clc1ccc(-n2cc(-c3ccccc3)nn2)cc1` are 378 µM and 555 µM.
In the same order, the values of `CCCCCCCCCCCCCCCCn1cc(-c2ccccc2)nn1` are 370 µM and 454 µM.
In the same order, the values of `CC(=O)c1ccc(-n2cc(C3(O)CCCCC3)nn2)cc1` are 1560 µM and 450 µM.
In experiment [1], `O=[N+]([O-])c1ccccc1-n1cc(-c2ccccc2)nn1` had an IC50 of 6760 µM. That is a millimolar value.
Molecule `Oc1ccc(C2=Nc3ccccc3SC(c3cccs3)C2)cc1` (stereo unspecified) returned an IC50 against Cholinesterase of 3.97 µM.
The same measure, in the same setting: the value for `Oc1ccc(C2=Nc3ccccc3SC(c3cccc(O)c3)C2)cc1` (stereo unspecified) was 4.7 µM; that for `c1ccc(C2=Nc3ccccc3SC(c3cccs3)C2)cc1` (stereo unspecified) was 9.1 µM.
On the same count and under the same terms, the value for `Cc1ccc(C2CC(c3cccc(O)c3)=Nc3ccccc3S2)c(C)c1` (stereo unspecified) was 19.7 µM; that for `O=[N+]([O-])c1ccc(C2CC(c3ccccc3O)=Nc3ccccc3S2)cc1` (stereo unspecified) was 57 µM.
In turn, `CCSc1ccccc1-c1cnc(-c2ccsc2)[nH]1` showed an IC50 against Cholinesterase of 0.1 µM. This IC50 is about 570-fold lower than that of the molecule before.
In experiment [1], `COc1ccc(C(=O)/C=C/c2ccc(N)cc2)cc1` yielded an IC50 of 20.2 µM.
Same read-out and setting: the figure for `COc1cccc(/C=C/C(=O)c2ccc(N)cc2)c1` is 93 µM.
With `COc1cccc(/C=C/C(=O)c2ccccc2O)c1`, inhibition in experiment [1] was half-maximal at 130 µM (IC50).
For the molecule `O=C(/C=C/c1ccccc1)c1ccccc1O` [2'-HYDROXYCHALCONE], the values for the IC50 (in experiment [1]; at Cholinesterase) were 15 µM and 84 µM, respectively.
As to `COc1ccc(/C=C/C(=O)c2ccccc2)cc1` [4-METHOXY CHALCONE], half-maximal inhibition at Cholinesterase (IC50) was put at 42 µM.
The molecule `O=C(/C=C/c1ccccc1)c1ccccc1` [CHALCONE] registered an IC50 at Cholinesterase of 87 µM.
